Consider one compound from ChEMBL document CHEMBL4808225, “Discovery and Characterization of Selective and Ligand-Efficient DYRK Inhibitors” (J Med Chem, 2021).

Data set [1] in a line: Metabolic stability in human liver microsomes. Format: ADME, Microsome. To be noted: read-out: Stabilty.
Data set [2] deals with Dual specificity tyrosine-phosphorylation-regulated kinase 1B (Homo sapiens) (UniProt Q9Y463). Kind of data set: Inhibition of wild-type human full length DYRK1B (M1 to S629 residues) expressed in bacterial expression system assessed as remaining activity at 1 uM by Kinomescan method relative to control. In short, it runs like this: (§1)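 KINOMEscan competition binding panel run with inhibitor at 1 μM; read-out is remaining kinase activity (percent of control).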
Sequence of Dual specificity tyrosine-phosphorylation-regulated kinase 1B (Homo sapiens) (Q9Y463 whole entry, looked up, the tested form may be a part): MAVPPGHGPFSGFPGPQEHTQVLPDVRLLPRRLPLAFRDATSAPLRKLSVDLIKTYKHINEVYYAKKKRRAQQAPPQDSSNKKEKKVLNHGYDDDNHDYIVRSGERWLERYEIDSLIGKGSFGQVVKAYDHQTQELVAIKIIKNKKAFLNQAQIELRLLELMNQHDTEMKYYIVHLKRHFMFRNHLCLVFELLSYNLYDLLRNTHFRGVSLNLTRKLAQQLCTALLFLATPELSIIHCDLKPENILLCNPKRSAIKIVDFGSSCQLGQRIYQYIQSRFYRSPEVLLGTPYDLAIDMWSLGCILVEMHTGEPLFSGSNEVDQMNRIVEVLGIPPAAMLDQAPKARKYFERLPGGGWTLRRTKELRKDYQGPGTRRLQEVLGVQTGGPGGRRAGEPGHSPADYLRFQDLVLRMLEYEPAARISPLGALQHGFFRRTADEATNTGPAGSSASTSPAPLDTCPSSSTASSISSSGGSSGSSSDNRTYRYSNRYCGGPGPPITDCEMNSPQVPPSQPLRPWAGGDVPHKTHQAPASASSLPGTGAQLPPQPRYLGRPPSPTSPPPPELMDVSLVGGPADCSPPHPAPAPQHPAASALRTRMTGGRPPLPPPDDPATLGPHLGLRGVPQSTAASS

Data set [3] has as its target Dual specificity protein kinase CLK3 (Homo sapiens) (UniProt P49761). Nature of the data set: Inhibition of wild-type human full length CLK3 (M1 to R490 residues) expressed in bacterial expression system assessed as remaining activity at 1 uM by Kinomescan method relative to control. The method in brief: as §1
For data set [4], the target named is Cyclin-dependent kinase 2 (Homo sapiens) (UniProt P24941). Nature of the data set: Inhibition of wild-type human full length CDK2 (M1 to L298 residues) expressed in bacterial expression system assessed as remaining activity at 1 uM by Kinomescan method relative to control. The method in brief:
as §1

In data set [5] the target is Dual specificity protein kinase CLK4 (Homo sapiens, UniProt Q9HAZ1). Nature of the data set: Binding affinity to wild-type human partial length CLK4 (R135 to K481 residues) expressed in bacterial expression system measured after 1 hr by competitive binding assay.
Sequence of Dual specificity protein kinase CLK4 (Q9HAZ1 whole entry, the tested form may be a part): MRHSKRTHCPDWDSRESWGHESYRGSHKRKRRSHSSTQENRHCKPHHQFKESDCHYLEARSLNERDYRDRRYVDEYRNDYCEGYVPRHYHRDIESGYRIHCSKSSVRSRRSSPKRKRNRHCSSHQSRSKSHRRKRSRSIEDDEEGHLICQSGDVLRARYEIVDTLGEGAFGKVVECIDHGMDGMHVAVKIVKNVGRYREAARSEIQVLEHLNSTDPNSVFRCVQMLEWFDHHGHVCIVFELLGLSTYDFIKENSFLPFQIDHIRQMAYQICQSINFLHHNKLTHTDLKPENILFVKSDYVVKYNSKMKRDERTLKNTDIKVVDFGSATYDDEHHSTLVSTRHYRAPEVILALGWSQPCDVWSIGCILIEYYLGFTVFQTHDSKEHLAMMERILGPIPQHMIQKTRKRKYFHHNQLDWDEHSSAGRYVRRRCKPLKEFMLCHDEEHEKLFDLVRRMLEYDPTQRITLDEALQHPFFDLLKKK
The target of data set [6] is T1, Dual specificity tyrosine-phosphorylation-regulated kinase 2 (Homo sapiens, UniProt Q92630).
T1 sequence (Q92630 whole entry): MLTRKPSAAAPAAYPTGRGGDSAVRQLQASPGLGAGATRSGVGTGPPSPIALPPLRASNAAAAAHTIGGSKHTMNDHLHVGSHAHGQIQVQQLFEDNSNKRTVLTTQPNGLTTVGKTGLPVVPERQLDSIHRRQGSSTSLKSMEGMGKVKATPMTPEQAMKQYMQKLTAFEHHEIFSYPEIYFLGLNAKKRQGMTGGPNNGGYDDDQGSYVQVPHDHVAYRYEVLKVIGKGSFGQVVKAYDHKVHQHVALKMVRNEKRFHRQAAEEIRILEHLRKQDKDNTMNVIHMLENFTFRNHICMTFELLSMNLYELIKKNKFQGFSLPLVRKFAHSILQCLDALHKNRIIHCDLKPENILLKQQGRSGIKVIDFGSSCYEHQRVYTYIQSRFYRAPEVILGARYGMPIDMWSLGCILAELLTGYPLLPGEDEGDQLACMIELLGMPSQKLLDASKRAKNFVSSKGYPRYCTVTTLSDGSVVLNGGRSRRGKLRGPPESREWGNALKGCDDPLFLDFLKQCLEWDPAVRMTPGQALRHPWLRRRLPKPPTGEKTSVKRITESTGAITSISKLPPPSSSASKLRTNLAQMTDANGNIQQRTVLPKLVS
Nature of the data set: Binding affinity to wild-type human full length DYRK2 (M1 to S528 residues) expressed in mammalian expression system measured after 1 hr by competitive binding assay.

The target in data set [7] is T2, Tyrosine-protein kinase JAK3 (Homo sapiens, UniProt P52333).
T2 sequence (P52333 whole entry): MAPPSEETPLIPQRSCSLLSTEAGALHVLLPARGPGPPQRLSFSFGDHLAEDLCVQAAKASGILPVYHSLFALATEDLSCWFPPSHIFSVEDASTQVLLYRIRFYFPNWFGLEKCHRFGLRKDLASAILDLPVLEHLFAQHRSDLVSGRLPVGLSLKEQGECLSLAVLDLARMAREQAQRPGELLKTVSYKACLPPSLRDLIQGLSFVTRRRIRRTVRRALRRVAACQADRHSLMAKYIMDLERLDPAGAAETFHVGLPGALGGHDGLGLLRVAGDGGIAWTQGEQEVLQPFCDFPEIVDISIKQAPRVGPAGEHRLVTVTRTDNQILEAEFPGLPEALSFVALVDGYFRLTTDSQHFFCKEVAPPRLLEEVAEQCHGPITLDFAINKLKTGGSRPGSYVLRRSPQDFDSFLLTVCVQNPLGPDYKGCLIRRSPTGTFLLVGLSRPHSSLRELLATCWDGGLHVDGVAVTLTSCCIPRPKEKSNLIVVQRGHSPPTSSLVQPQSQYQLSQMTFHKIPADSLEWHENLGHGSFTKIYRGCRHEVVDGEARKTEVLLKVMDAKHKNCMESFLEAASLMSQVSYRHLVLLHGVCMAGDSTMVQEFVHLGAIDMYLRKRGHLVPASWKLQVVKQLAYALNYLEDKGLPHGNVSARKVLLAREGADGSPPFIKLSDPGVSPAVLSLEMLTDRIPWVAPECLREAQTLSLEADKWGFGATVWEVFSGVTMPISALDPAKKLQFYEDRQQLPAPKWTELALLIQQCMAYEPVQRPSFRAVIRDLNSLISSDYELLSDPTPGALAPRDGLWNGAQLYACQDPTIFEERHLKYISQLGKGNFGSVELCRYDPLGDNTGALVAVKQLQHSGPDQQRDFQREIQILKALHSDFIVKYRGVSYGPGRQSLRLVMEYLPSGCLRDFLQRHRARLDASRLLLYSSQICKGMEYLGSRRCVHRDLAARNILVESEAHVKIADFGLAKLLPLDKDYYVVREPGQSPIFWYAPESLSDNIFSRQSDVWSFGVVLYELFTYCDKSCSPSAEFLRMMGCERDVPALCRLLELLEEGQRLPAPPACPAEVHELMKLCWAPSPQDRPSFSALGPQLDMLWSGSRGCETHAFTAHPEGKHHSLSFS
Nature of the data set: Binding affinity to wild-type human partial length JAK3 JH1 catalytic domain (I781 to S1124 residues) expressed in mammalian expression system measured after 1 hr by competitive binding assay.

In data set [8] the target is STE20/SPS1-related proline-alanine-rich protein kinase (Homo sapiens, UniProt Q9UEW8). Nature of the data set: Binding affinity to wild-type human partial length STK39 (P43 to I357 residues) expressed in mammalian expression system measured after 1 hr by competitive binding assay.
For data set [9], the target named is Serine/threonine-protein kinase WNK2 (Homo sapiens, UniProt Q9Y3S1). Kind of data set: Binding affinity to wild-type human partial length WNK2 (V47 to D482 residues) expressed in mammalian expression system measured after 1 hr by competitive binding assay.
Sequence of Serine/threonine-protein kinase WNK2 (Q9Y3S1 whole entry, the tested form may be a part): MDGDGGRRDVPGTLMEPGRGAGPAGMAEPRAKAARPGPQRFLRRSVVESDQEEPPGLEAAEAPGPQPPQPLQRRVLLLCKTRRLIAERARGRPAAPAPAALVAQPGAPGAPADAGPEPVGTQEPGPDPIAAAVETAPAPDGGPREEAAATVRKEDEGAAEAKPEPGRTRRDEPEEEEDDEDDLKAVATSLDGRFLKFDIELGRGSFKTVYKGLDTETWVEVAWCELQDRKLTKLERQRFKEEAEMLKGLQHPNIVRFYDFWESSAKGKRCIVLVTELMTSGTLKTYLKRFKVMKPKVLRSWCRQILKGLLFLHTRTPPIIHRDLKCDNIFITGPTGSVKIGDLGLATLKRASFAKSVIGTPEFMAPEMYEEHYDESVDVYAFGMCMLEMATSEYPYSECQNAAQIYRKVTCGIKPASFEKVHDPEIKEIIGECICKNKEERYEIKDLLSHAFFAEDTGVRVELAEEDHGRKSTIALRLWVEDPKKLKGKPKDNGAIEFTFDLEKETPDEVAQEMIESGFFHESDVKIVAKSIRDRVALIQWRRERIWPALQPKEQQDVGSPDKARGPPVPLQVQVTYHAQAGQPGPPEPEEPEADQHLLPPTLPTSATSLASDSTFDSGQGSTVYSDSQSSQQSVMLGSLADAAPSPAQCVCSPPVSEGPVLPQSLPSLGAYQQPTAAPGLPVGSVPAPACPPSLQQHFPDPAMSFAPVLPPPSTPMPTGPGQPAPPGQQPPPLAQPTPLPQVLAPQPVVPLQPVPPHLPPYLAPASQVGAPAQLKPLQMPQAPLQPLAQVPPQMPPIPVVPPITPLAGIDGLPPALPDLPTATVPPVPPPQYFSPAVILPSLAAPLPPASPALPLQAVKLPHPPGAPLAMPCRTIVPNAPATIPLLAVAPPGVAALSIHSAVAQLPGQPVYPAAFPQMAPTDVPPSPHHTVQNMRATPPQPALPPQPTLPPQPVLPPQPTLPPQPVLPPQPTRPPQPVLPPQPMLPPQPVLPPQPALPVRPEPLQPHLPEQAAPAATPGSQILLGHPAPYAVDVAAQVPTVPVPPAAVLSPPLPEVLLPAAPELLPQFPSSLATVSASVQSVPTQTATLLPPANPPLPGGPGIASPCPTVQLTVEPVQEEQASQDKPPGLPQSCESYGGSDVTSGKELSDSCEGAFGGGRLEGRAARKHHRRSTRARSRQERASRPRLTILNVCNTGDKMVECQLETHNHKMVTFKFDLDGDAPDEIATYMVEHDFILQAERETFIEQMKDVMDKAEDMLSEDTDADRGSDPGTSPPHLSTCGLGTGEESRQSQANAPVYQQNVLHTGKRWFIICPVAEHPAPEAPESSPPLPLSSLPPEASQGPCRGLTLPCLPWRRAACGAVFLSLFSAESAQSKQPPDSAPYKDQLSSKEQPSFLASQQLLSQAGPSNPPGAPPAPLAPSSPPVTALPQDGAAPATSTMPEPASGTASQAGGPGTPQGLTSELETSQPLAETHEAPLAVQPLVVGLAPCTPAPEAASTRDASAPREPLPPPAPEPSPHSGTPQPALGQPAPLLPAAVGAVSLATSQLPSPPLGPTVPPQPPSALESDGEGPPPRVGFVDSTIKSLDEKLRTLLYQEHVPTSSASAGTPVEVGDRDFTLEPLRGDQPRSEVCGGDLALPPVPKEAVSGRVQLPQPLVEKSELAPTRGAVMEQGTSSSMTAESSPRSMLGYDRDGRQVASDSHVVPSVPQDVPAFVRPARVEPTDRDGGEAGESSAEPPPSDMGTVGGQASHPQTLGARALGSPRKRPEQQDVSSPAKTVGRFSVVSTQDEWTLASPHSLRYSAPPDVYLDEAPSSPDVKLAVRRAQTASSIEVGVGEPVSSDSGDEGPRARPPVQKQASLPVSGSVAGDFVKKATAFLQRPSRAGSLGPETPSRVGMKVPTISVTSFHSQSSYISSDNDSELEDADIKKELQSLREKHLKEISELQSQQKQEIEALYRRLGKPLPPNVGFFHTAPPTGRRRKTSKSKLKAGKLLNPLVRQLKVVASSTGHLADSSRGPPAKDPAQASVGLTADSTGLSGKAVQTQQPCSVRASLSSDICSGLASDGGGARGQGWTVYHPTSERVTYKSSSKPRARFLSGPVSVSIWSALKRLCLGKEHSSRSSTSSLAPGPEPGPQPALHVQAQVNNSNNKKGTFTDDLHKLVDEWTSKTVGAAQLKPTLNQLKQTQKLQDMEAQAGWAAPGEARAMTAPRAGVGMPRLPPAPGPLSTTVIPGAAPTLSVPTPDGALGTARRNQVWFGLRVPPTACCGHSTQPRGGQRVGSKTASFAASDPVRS
Data set [10] is described as follows: AUClast in Sprague-Dawley rat at 1 mg/kg, iv. The format is ADME, organism-based. The arrangement: route intravenous, time 0 - last, dose 1 mg/kg. As to conditions: in vivo. The method in brief: (§2)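 Single intravenous dose of 1 mg/kg given to fed Sprague–Dawley rats (n = 3); plasma and brain samples collected for pharmacokinetic parameters, with total brain:plasma ratio computed.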

Data set [11] in a line: MRT in Sprague-Dawley rat at 1 mg/kg, iv. To be noted: in vivo. Format: ADME, organism-based. In short, it runs like this:
as §2

The nature of data set [12]: Initial plasma concentration in Sprague-Dawley rat at 1 mg/kg, iv. Format: ADME, organism-based. As to conditions: in vivo. The method in brief:
as §2

A short description of data set [13]: Toxicity in Sprague-Dawley rat assessed as adverse effect at 1 mg/kg, iv. As to conditions: in vivo. Format: organism-based. In short, it runs like this:
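Fed Sprague–Dawley rats (n = 3) received one 1 mg/kg iv dose; adverse effects were recorded during the pharmacokinetic study.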

Sequence of Dual specificity protein kinase CLK3 (Homo sapiens) (P49761 whole entry, looked up, the tested form may be a part): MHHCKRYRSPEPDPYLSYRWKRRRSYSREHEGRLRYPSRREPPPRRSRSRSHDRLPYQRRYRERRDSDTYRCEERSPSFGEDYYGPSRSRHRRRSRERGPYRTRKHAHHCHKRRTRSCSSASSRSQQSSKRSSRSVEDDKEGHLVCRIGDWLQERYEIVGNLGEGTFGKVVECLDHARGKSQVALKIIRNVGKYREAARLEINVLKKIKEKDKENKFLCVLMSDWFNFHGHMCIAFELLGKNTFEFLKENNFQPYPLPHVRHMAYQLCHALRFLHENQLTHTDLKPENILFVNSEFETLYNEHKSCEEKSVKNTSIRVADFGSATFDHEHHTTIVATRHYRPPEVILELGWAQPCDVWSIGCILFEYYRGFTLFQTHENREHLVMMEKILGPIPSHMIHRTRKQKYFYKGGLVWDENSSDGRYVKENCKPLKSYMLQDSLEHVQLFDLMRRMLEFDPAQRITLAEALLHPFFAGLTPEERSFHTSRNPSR

Consider `CN(C)c1nccc(-c2cnn3ncccc23)n1`, for which the microsomal CLint in [1] is 242 µL/min/mg. Besides, the Activity in data set [2] was 2.7%; in data set [3] it was 54%; in [4], 100%; in data set [13] it was “Non-Toxic”. Further, the equilibrium dissociation constant (Kd) in data set [5] worked out at 61 nM; in data set [6], 360 nM; in data set [7], 1800 nM; in [8], 10000 nM; in data set [9] it was 10000 nM. In data set [10], this compound came in with an AUClast of 275.3 ng·h/mL. The compound also yielded an MRT in data set [11] of 12 min. In data set [12], the C0 came to 1331.5 ng/mL.
